Measurements reported in ChEMBL document CHEMBL4513216, “Probing the Open Global Health Chemical Diversity Library for Multistage-Active Starting Points for Next-Generation Antimalarials” (ACS Infect Dis, 2020).

Assay: Toxicity liver stage against HepG2, at 10uM
Type: cell-based
Design: test concentration 10 uM, cell line HepG2-A16-CD81EGFP
Conditions: human, HepG2-A16-CD81EGFP cells; read-out: INHIBITION
Summary of the method: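 Uninfected HepG2-A16-CD81EGFP cells, 3 × 10^3 per well, 1536-well, plated on prespotted compound at 10 μM final, parasite-free screening media added to match infected plates; puromycin 10 μM positive, DMSO 0.5% negative; run in parallel with 48 h PbLuc assay at 37 °C, 5% CO2; viability by CellTiter-Glo luminescence, normalized to controls.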

Compound	cytotoxicity at 10 µM [%]
CCn1c(=NC(=O)CSCC(=O)Nc2nccs2)sc2ccccc21	-2.17
c1ncc2c(n1)CN(CC1CCCCO1)CC2 (centres undefined)	2.93
CCS(=O)(=O)N1CCc2ccc(NC(=O)Nc3ccccc3)cc21	42.2
Cc1cc(C(=O)N2CCN(c3nc4c(C(C)C)cccc4s3)CC2)on1	6.64
CCc1cc(=O)[nH]c(-n2nc(C3CC3)cc2NC(=O)C2CC2)n1	26.5
Cc1nc(-n2nc(C3CC3)cc2NC(=O)C(C)C)[nH]c(=O)c1C	54.5
CC(=O)N(C)CC(=O)Nc1cnc(-n2ccnc2C)nc1	3.86
O=C(NC1CC1)c1cnc(-c2noc3cc(N4CCCCC4)ccc23)s1	46
COCCNC(=O)Cn1c(C)cc2nc(SC)n(CC(C)C)c(=O)c21	-14.6
COc1ccc(-c2nnsc2C(=O)N2CCC(C(N)=O)CC2)cc1	-1.7
COCCCNC1N=C(n2nc(C)cc2C)Nc2sc3c(c21)CCCC3 (centres undefined)	10.6
O=C(c1ccc(COc2ccc(Cl)cc2)o1)N1N=CCC1(O)C(F)(F)F (centres undefined)	30
O=C1CC(c2ccc(C(=O)O)cc2)c2c(sc3c2CCCC3)N1 (centres undefined)	-5.14
Cc1cc2c(cc1Cl)C=CC1(CCN(C(=O)N3CCOCC3)CC1)O2	23.2
CC(C)Nc1cc(-c2c[nH]nc2C2CCN(C(=O)C3CCC3)C2)ccn1 (centres undefined)	81.8
CC(C)C[C@H](N)COc1cccc(F)c1Oc1ccc(Cl)cc1	84.7
Cc1ccc(Nc2nccc(C3CCN(CC(N)=O)C3)n2)nc1 (centres undefined)	-16.7
Cc1ccc(Oc2cc(F)ccc2O[C@@H]2CCC[C@@H](N)[C@H]2O)cc1	-3.89
COc1cc(C)c(CN2CCc3nc4ccsc4c(=O)n3CC2)cc1C	-15.7
COc1ccc(CN2CCc3nc4ccsc4c(=O)n3CC2)c(C)c1C	67.3
Cc1ccc(S(=O)(=O)N2C[C@H]3C[C@H](NC(=O)c4ccccn4)[C@H]3C2)cc1	64.3
Cc1cc(-c2cnc(NCc3ccc4c(c3)OCO4)nc2C(C)C)on1	-1.23

Compound	cytotoxicity at 10 µM [%]
Cc1ccc([C@]2(O)CC[C@H]3CN(Cc4ccc(Cl)cc4Cl)C[C@H]32)nc1	8.32
CN(C)S(=O)(=O)N1CCC(c2cccc(Cc3ccccc3Cl)n2)CC1	55.9
Cc1nccn1-c1cccc(N2CCC(OCC3CCCCO3)CC2)n1 (centres undefined)	11.3
COC(=O)c1ncccc1N1CCCCC1	-8.77
CCN(C)S(=O)(=O)N1CCCC(c2nc(-c3ccccc3)c[nH]2)C1 (centres undefined)	-8.02
COc1cc(NC(=O)N(C)C(C2CC2)C2CC2)ncn1	-6.69
Cc1noc(C)c1CN(C)CCc1nc(-c2cccc(Cl)c2)no1	16.6
COC(=O)CCN(C)C(=O)c1csc(Cc2ccccc2F)n1	9.38
Cc1csc(N2CCCN(c3cc(C)nc(C)c3C#N)CC2)n1	22.6
Cc1nn(C)c(C)c1CCNC(C)c1ccc(-n2ccnc2C)cc1 (centres undefined)	31.6
O=C(Nc1nccs1)C1CCCN1Cc1ccccn1 (centres undefined)	-20
c1cnnc(N2CCCC2CNCCc2cccs2)c1 (centres undefined)	-0.555
CC(C(=O)Nc1sccc1C(N)=O)N(C)CCOc1ccccc1 (centres undefined)	2.59
c1ccc(C2CCCN(c3cncc(-n4cccn4)n3)CC2)cc1 (centres undefined)	48
CCCS(=O)(=O)CC(=O)N1CCCC1c1noc(C2CC2)n1 (centres undefined)	3.34
COc1ccc(Br)c(C(=O)NCC2CC2)c1	23.4
COCCN1CCN(CCS(=O)(=O)c2cccc(OC)c2)CC1	-1.33
N#Cc1ccc(OCC(O)CN2CCN(c3nccs3)CC2)cc1 (centres undefined)	2.06
Cc1nc(COc2ccc(CNCCn3cccn3)cc2)cs1	-8.96
C=C(C)CN1CCC(NC(=O)NCCc2ccccc2OC)CC1	14.2
COCC(=O)NCc1cccc(OCCN(C)C2CCOCC2)c1	8.35
O=C(CN1CCCC1Cn1cncn1)NCC1(c2ccccc2)CC1 (centres undefined)	4.74

Compound	cytotoxicity at 10 µM [%]
Cc1nc(C)n(CC2CCCN2CC(=O)NCCc2ccsc2)n1 (centres undefined)	0.932
O=C(c1c[nH]c(=O)[nH]1)N1CCc2ccccc21	81.9
Cc1cn2c(n1)C(CNCC1=Cc3cc(Cl)ccc3OC1)CCC2 (centres undefined)	33.3
CC(C)n1nc2c(cc1=O)CN(c1ncnc3sccc13)CC2	49.7
COC(=O)c1sc(NCc2ccc(N3CCC(O)CC3)c(F)c2)nc1Cl	44.5
Cc1ccc(-c2nc(CSCCC(=O)NC(N)=O)co2)cc1	-2.69
Fc1cccc2ncnc(NCC3(N4CCOCC4)CCSC3)c12 (centres undefined)	50.6
N#Cc1ccc(CN(CC(N)=O)C2CCCC2)cc1	38
CCc1nc(CN2CCCC(Nc3ncnc4ccsc34)C2)no1 (centres undefined)	52.2
Cc1ncc(C(=O)NC2CCN(CCOc3ccc(Br)cc3)CC2)s1	7.28
CN1CCOC(C(=O)Nc2ccc3c(c2)nc(C(C)(C)C)n3C)C1 (centres undefined)	-1.8
CC1CCN(c2nc3c(cnn3-c3ccccc3)c(=O)[nH]2)CC1	-9.5
CCc1nc(CN2CCN(c3ncnc4cc(F)ccc34)CC2)no1	41.5
NC(=O)C1CN(C(=O)Nc2cc(Cl)cc(Cl)c2)CCO1 (centres undefined)	55.1
Cc1ccc(CN2CCC3(CC2)C(=O)NCCN3CC2CC2)o1	-66.8
Cc1cn2c(=O)c(-c3ccnc(N(C)C4CCCCC4)n3)cnc2s1	9.49
Cc1cncc(NC(=O)c2ccc(CN3CC[C@H](O)C3)cc2)c1	12.4
Cc1noc(-c2ccnc(Oc3ccc(CN4CCCC4)cc3C)c2)n1	51.4
CC(C)c1cc(NCc2csc(N(C)C)n2)nc(N)n1	31.8
Cc1cnc(C)c(Oc2ccc(CN3CCCC3)cc2Cl)n1	-1.37
Cc1ccccc1OC1CN(Cc2c(C)nc3ccccn23)C1	43.3
CN(Cc1cccc(-n2cccn2)c1)c1cc(N2CCCC2)nc(N)n1	51.6

Compound	cytotoxicity at 10 µM [%]
CN(C)CCNC(=O)c1ccc(S(=O)(=O)N[C@@H]2CCNC2)cc1	-49.2
O=S1(=O)CCC(CNc2cc(-c3ccccc3)nc3ccnn23)C1 (centres undefined)	61.2
Cc1[nH]c2ccc(Cl)cc2c1CCNc1ncnc2c1CCNC2	22.4
COc1cc(Oc2ccc(C(F)(F)F)cn2)ccc1CN1CCCC1	51.5
OCC1(Cc2ccc(Cl)cc2)CCN(Cc2cccnc2)CC1	-45.6
CCc1[nH]c2c(CNc3cc(C)nc(NC)n3)cc(C)cc2c1C	-41
Cc1ccccc1N1CCN(c2nc(N(C)C)nc3c2CCNC3)CC1	8.97
NCC1CCN(C2CCN(c3ccc(-c4ccco4)cc3)CC2)C1 (centres undefined)	93.9
Cc1ccccc1CC1(CO)CCCN(c2ncnc3sccc23)C1 (centres undefined)	27.5
CCCc1cncnc1N1CCC(NCc2cc3ccccc3[nH]2)CC1	15.8
Cc1c(-c2cnn(C)c2)nc(N)c(C#N)c1-c1ccc(CO)o1	-117
COc1ccccc1C1CCN(c2ccc3cc[nH]c3n2)CC1	-6.78
CC(C)(C)c1cn(CC2CCCN(c3cnc4ccccc4n3)C2)nn1 (centres undefined)	42.9
FC(F)(F)c1nc(NC2CCCCC2)c2ccccc2n1	29.7
Cc1ccccc1-n1cc(-c2ccnc(NC(CO)C(C)C)n2)cn1 (centres undefined)	7.12
Nc1nc2c(c(NC3CCCC3)n1)CCN(C(=O)C1CCOC1)CC2 (centres undefined)	-129
COCc1noc(-c2ccc(N3CCCCC3CO)nc2)n1 (centres undefined)	-2.38
FC(F)(F)c1nc(NC2CCCC2)c2ccccc2n1	15.8
CC(=O)c1ccc(N2CCC(CO)(CCOc3ccccc3)CC2)nc1	28.1
Cc1ccccc1-c1noc(CN2CCC(N3CCNC3=O)CC2)n1	11.6
O=C1NCCN1C1CCN(Cc2nc(-c3ccccc3)no2)CC1	30.3
Cc1cnn(C2CN(Cc3nc(-c4ccccc4C)no3)C2)c1	-10.6

Compound	cytotoxicity at 10 µM [%]
O=C(c1cc(Cl)c[nH]1)N1CCCC(c2cc(C(F)(F)F)[nH]n2)C1 (centres undefined)	18
COc1cc(C(=O)Nc2nc(C)no2)cc(OC)c1Br	-8.78
Cc1cccc(C(=O)NCc2ccc(N3CCCCCC3)nc2)n1	-5.34
CCc1cccc(N2CCC(NC(=O)c3ccco3)CC2)c1	-4.38
Cc1nc(C)n(CC2CN(Cc3nc4ccccc4s3)CCO2)n1 (centres undefined)	44.4
Cc1nc(C)n(CC2CCCN(c3ncnc4ccccc34)C2)n1 (centres undefined)	17.4
COc1c(CNCc2ccc(C(=O)N(C)C(C)C)cc2)c(C)nn1C	33.2
COc1c(C)cnc(CN2CCC(N(C)C(C)C(N)=O)CC2)c1C (centres undefined)	-3.38
Cc1cccc(NC2CCN(C(=O)Nc3cc(F)cc(F)c3)CC2)n1	-0.961
Cc1ccoc1C(=O)NC1CCN(Cc2csc3c(F)cccc23)CC1	1.13
c1ccc(Sc2ccc3c(c2)OCO3)c(CNC2=NCCN2)c1	17.6
Cc1nnc(N2CC[C@H]3C[C@H](C(=O)N(C)C)O[C@@H]3C2)s1	-80.9
O=C1N(Cc2cccnc2)CCC12CCCN(c1ncccn1)C2 (centres undefined)	-10.9
Cc1nnc(N2CC[C@@H](OCC3CC3)[C@@H](Cc3ccccc3)C2)s1	14.4
O=C(NC1CC1)[C@@H]1CCO[C@@H]2CCN(CC3CCC3)C[C@@H]21	-101
O=C(NCc1cc(=O)n2c(n1)CN(CC1CC1)CCC2)c1ccsc1	-103
Fc1ccc(CN2CCO[C@H]3[C@H](OCc4ccncc4)CC[C@@H]32)cc1	-26.7
COc1ccc2c(c1)C1(CCNCC1)CC2NC1CC1 (centres undefined)	-117
O=C(Cc1ccncc1)N1CCC2(CC1)CC(c1ccccc1)CO2 (centres undefined)	-86.1
c1cnc(N2CCC3(CC2)CC(NCC2CC2)c2ccccc23)nc1 (centres undefined)	22.4
CC(C)c1nnc(N2C[C@H]3CC[C@@H](C2)N(Cc2ccccc2)C3)s1	-3.86
